The values that follow come from ChEMBL document CHEMBL1157953, “Antiviral flavans from the leaves of Pithecellobium clypearia” (J Nat Prod, 2006).

Converted amounts (≈) assume the structure as drawn.

Data set [1] can be described thus: Cytotoxicity against human Hep2 cells after 3 days by MTT reduction assay. The format is cell-based, HEp-2. Summed up: (§1)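 Serial sample dilutions (from 40 mg/mL DMSO stock; top test concentration 1000 µg/mL in maintenance medium, 1% FBS with gentamicin) added in triplicate to confluent monolayers, 37 °C, 5% CO2. After 3 days MTT added for 3 h; formazan dissolved in DMSO, OD read at 540 and 690 nm. CC50 = concentration reducing viable cells to 50% of medium control.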

Data set [2] deals with Respiratory syncytial virus. Put plainly: Antiviral activity against RSV Long in human Hep2 cells assessed as reduction of virus induced cytopathic effect. The format is functional, organism-based. As to conditions: HEp-2. Summed up:
(§2)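 CPE reduction assay: confluent monolayers received 0.1 mL of 100 TCID50 virus simultaneously with 0.1 mL of serial 2-fold sample dilutions. Samples were dissolved in DMSO, then diluted into maintenance medium (MEM, 1% FBS, gentamicin, L-glutamine). Incubation at 37 °C, 5% CO2 for 4-6 days. CPE was scored 0-4 against virus and cell controls. IC50 is the concentration halving CPE, estimated from plots.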

Data set [3] in a line: Selectivity index, CC50 for human Hep2 cells to IC50 for RSV Long. Format: functional, HEp-2. Summed up: (§3)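 SI = CC50/IC50. CC50 came from an MTT assay: confluent monolayers were exposed in triplicate to sample dilutions for 3 days, then MTT was added for 3 h, formazan was dissolved in DMSO, and OD was read at 540/690 nm. CC50 is the concentration cutting viable cells to 50% of control. IC50 came from the CPE reduction assay in the matching cell line.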

The nature of data set [4]: Cytotoxicity against african green monkey Vero cells after 3 days by MTT reduction assay. Format: cell-based. As to conditions: chlorocebus sabaeus. Put shortly: as §1
A further data set concerns Human alphaherpesvirus 1. The data set can be described thus: Antiviral activity against HSV1 15577 in african green monkey Vero cells assessed as reduction of virus induced cytopathic effect. The format is functional, organism-based. As to conditions: Human alphaherpesvirus 1, Vero. Put shortly: as §2
Data set [5] can be described thus: Selectivity index, CC50 for african green monkey Vero cells to IC50 for HSV1 15577. The format is functional. Summed up: as §3
Data set [6] is described as follows: Cytotoxicity against MDCK cells after 3 days by MTT reduction assay. Conditions: dog. Format: cell-based, Canis lupus familiaris. Summed up:
as §1

Data set [7] in a line: Selectivity index, CC50 for MDCK cells to IC50 for influenza A virus H1N1 A/NWS/33. Format: functional. Summed up: as §3
A further data set has as its system Coxsackievirus B3. The data set can be described thus: Antiviral activity against Cox B3 virus in human Hep2 cells assessed as reduction of virus induced cytopathic effect. Format: functional, organism-based. As to conditions: Enterovirus B, HEp-2. Put shortly: as §2
Data set [8] in a line: Selectivity index, CC50 for human Hep2 cells to IC50 for Cox B3 virus. The format is functional, HEp-2. Summed up: as §3

As for `O=C(Oc1cc(O)c2c(c1)OC(c1cc(O)c(O)c(O)c1)CC2)c1cc(O)c(O)c(O)c1` (stereo not drawn), the CC50 at 72 h in data set [1] turned out to be 95 µg/mL (≈ 215 µM); in data set [4] it was 120 µg/mL (≈ 271 µM); in data set [6] it was 110 µg/mL (≈ 249 µM). In addition, the MNTC at 72 h came to 25 µg/mL in data set [1] (read-out: MNCC), 31.3 µg/mL in data set [4] (read-out: MNCC) and 62.5 µg/mL in [6] (read-out: MNCC). The IC50 was 5 µg/mL (≈ 11.3 µM) in data set [2], 30 µg/mL (≈ 67.8 µM) in the data set with Human alphaherpesvirus 1 and 12.5 µg/mL (≈ 28.3 µM) with Coxsackievirus B3. Further, the “Ratio CC50/IC50” value in [3] was 19; in [5], 4; in data set [7] it was 7; in data set [8], 7.6.
For `Nc1nc2c(ncn2COCCO)c(=O)[nH]1` [ACYCLOVIR], in data set [4], the CC50 at 72 h was above 500 µg/mL. Besides, the IC50 with Human alphaherpesvirus 1 was determined as 0.25 µg/mL (≈ 1.11 µM); with Coxsackievirus B3 it was 25 µg/mL (≈ 111 µM). Further, in data set [5], the “Ratio CC50/IC50” value is given as above 2000.
Consider `NC(=O)c1ncn([C@@H]2O[C@H](CO)[C@@H](O)[C@H]2O)n1` [RIBAVIRIN], for which, in [2], the IC50 turned out to be 3 µg/mL (≈ 12.3 µM).
